Laboratory results: ChEMBL document CHEMBL5329183, “Naphthylthiazoles: a class of broad-spectrum antifungals” (RSC Med Chem, 2023)
In brackets after ≈: the same amount, converted by molar mass.

What was measured:
[1] = Selectivity ratio of CC50 for cytotoxicity against African green monkey Vero cells to MIC for antifungal activity against Cryptococcus gattii NR 43209; assay type: toxicity, cell-based
[2] = Selectivity ratio of CC50 for cytotoxicity against human Caco-2 cells to MIC for antifungal activity against Cryptococcus gattii NR 43214; assay type: toxicity, cell-based
[3] = system: Cryptococcus neoformans; assay: Antifungal activity against Cryptococcus neoformans NR 48770 assessed as inhibition of fungal growth incubated for 48 hrs by broth microdilution method; assay type: functional
Procedure, shortened: (§1)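 Clinical isolate; CLSI broth microdilution over a range of concentrations (media listed: RPMI 1640, MOPS, YPD). MIC read as lowest concentration inhibiting growth by 50% after 48 h incubation at 35 °C.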

[4] = system: Lactobacillus gasseri; assay: Antibacterial activity against Lactobacillus gasseri HM400 assessed as inhibition of bacterial growth; assay type: toxicity, organism-based
[5] = Selectivity ratio of CC50 for cytotoxicity against African green monkey Vero cells to MIC for antifungal activity against Cryptococcus gattii NR 43210; assay type: toxicity, cell-based
[6] = system: [Candida] auris; assay: Antifungal activity against Candida auris 381 assessed as inhibition of fungal growth incubated for 24 hrs by broth microdilution method; assay type: functional; details: Candidozyma auris
Procedure, shortened: (§2)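 Clinical isolate; CLSI broth microdilution over a range of concentrations (media listed: RPMI 1640, MOPS, YPD). MIC taken as lowest concentration giving 50% growth inhibition after 24 h at 35 °C.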

[7] = Selectivity ratio of CC50 for cytotoxicity against African green monkey Vero cells to MIC for antifungal activity against Cryptococcus gattii NR 43213; assay type: toxicity, cell-based
[8] = system: Cryptococcus neoformans; assay: Antifungal activity against Cryptococcus neoformans NR 41299 assessed as inhibition of fungal growth incubated for 48 hrs by broth microdilution method; assay type: functional; procedure, shortened: as §1
[9] = system: Staphylococcus aureus; assay: Antibacterial activity against Methicillin-resistant Staphylococcus aureus USA300 assessed as inhibition of bacterial growth; assay type: functional
[10] = Selectivity ratio of CC50 for cytotoxicity against human Caco-2 cells to MIC for antifungal activity against Cryptococcus neoformans NR 48773; assay type: toxicity, cell-based
[11] = Selectivity ratio of CC50 for cytotoxicity against African green monkey Vero cells to MIC for antifungal activity against Cryptococcus gattii NR 43216; assay type: toxicity, cell-based
[12] = Selectivity ratio of CC50 for cytotoxicity against human Caco-2 cells to MIC for antifungal activity against Cryptococcus neoformans NR 41298; assay type: toxicity, cell-based
[13] = system: Cryptococcus neoformans; assay: Antifungal activity against Cryptococcus neoformans NR 41298 assessed as inhibition of fungal growth incubated for 48 hrs by broth microdilution method; assay type: functional; procedure, shortened: as §1
[14] = system: J774; assay: Cytotoxicity against mouse J774 cells assessed as reduction in cell viability at 64 ug/ml measured after 24 hrs by MTS assay; assay type: toxicity, cell-based; details: j774, 24 h, dose 64 µg/ml
Procedure, shortened: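 J774 murine macrophages were grown in DMEM with 10% FBS and exposed to compounds for 24 h at 37 °C, 5% CO2. After 3 h with MTS, OD490 was read. Viability was expressed relative to DMSO-matched controls.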

[15] = Antifungal activity against Cryptococcus gattii NR 43209 assessed as inhibition of fungal growth incubated for 48 hrs by broth microdilution method; assay type: functional, Cryptococcus gattii VGI
Procedure, shortened: (§3)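 Broth microdilution per CLSI guidelines against clinical isolates, incubated at 35 °C for 24 h (Candida, Aspergillus) or 48 h (Cryptococcus). MIC was the lowest concentration giving 50% growth inhibition.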

[16] = Selectivity ratio of CC50 for cytotoxicity against African green monkey Vero cells to MIC for antifungal activity against Cryptococcus neoformans NR 41300; assay type: toxicity, cell-based
[17] = system: Escherichia coli; assay: Antibacterial activity against Escherichia coli JW55031 harboring tolC mutant assessed as inhibition of bacterial growth; assay type: functional
[18] = Selectivity ratio of CC50 for cytotoxicity against African green monkey Vero cells to MIC for antifungal activity against Cryptococcus neoformans NR 48767; assay type: toxicity, cell-based
[19] = Selectivity ratio of CC50 for cytotoxicity against human Caco-2 cells to MIC for antifungal activity against Cryptococcus neoformans NR 48767; assay type: toxicity, cell-based
[20] = system: Candida parapsilosis; assay: Antifungal activity against Candida parapsilosis CAB 502638 assessed as inhibition of fungal growth incubated for 24 hrs by broth microdilution method; assay type: functional; details: Lodderomyces parapsilosis; procedure, shortened: as §3
[21] = system: Aspergillus fumigatus; assay: Antifungal activity against Aspergillus fumigatus NR 35304 assessed as inhibition of fungal growth incubated for 24 hrs by broth microdilution method; assay type: functional; procedure, shortened: as §3
[22] = Antifungal activity against Cryptococcus gattii NR 43214 assessed as inhibition of fungal growth incubated for 48 hrs by broth microdilution method; assay type: functional, Cryptococcus gattii VGI; procedure, shortened: as §3
[23] = system: Cryptococcus neoformans; assay: Antifungal activity against Cryptococcus neoformans NR 48771 assessed as inhibition of fungal growth incubated for 48 hrs by broth microdilution method; assay type: functional; procedure, shortened: as §1
[24] = system: Candida albicans; assay: Antifungal activity against wild type Candida albicans SC5314 assessed as inhibition of fungal growth; assay type: functional
[25] = Apparent permeability of the compound measured after 4 hrs by PAMPA assay; assay type: ADME
Procedure, shortened: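 PAMPA: compound was placed in pH 6.5 donor buffer across a lipid-pretreated PVDF filter from pH 7.4 acceptor buffer, and incubated 4 h at ambient temperature. Donor and acceptor amounts at start and end were measured by UV absorbance to give apparent permeability.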

[26] = Selectivity ratio of CC50 for cytotoxicity against African green monkey Vero cells to MIC for antifungal activity against Cryptococcus neoformans NR 48773; assay type: toxicity, cell-based
[27] = Selectivity ratio of CC50 for cytotoxicity against human Caco-2 cells to MIC for antifungal activity against Cryptococcus gattii NR 43216; assay type: toxicity, cell-based
[28] = system: Candida parapsilosis; assay: Antifungal activity against Candida parapsilosis ATCC 22019 assessed as inhibition of fungal growth incubated for 24 hrs by broth microdilution method; assay type: functional; details: Lodderomyces parapsilosis; procedure, shortened: as §2
[29] = system: Cryptococcus neoformans; assay: Anti-cryptococcal activity against Cryptococcus neoformans NR 41300 infected in mouse J774 cells assessed as log reduction of intracellular fungal colony forming unit at 4 ug/ml measured after 24 hrs; assay type: functional; details: dose 4 µg/ml
Procedure, shortened: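 C. neoformans NR-41300 was grown 48 h in YPD, washed, and used to infect J774 macrophages at MOI ~100:1 for 1 h, followed by PBS washes. Compounds at 4 μg mL−1 (triplicate) were applied for 22 h at 37 °C, 5% CO2. Extracellular yeast were killed with amphotericin B 1 μg mL−1 for 1 h. Cells were lysed in 0.1% Triton X-100 and plated on YPD agar for 48 h at 37 °C; readout log10 CFU mL−1.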

[30] = Selectivity ratio of CC50 for cytotoxicity against human Caco-2 cells to MIC for antifungal activity against Cryptococcus neoformans NR 48771; assay type: toxicity, cell-based
[31] = Selectivity ratio of CC50 for cytotoxicity against human Caco-2 cells to MIC for antifungal activity against Cryptococcus neoformans NR 41300; assay type: toxicity, cell-based
[32] = system: Pichia kudriavzevii; assay: Antifungal activity against Candida krusei ATCC 34135 assessed as inhibition of fungal growth incubated for 24 hrs by broth microdilution method; assay type: functional; procedure, shortened: as §3
[33] = system: Cryptococcus neoformans; assay: Antibiofilm activity against Cryptococcus neoformans NR 41300 assessed as inhibition of biofilm formation at 0.5xMIC measured after 48 hrs by crystal violet staining based analysis; assay type: functional
Procedure, shortened: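 Overnight C. neoformans was washed twice in PBS and adjusted to 105 cells per mL in RPMI. Cells were exposed to compound at 0.5 × MIC for 48 h at 35 °C. Biofilm was rinsed, dried, stained with 0.1% crystal violet, and the dye extracted with glacial acetic acid; OD595 readout.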

[34] = system: Cryptococcus neoformans; assay: Antifungal activity against Cryptococcus neoformans NR 48773 assessed as inhibition of fungal growth incubated for 48 hrs by broth microdilution method; assay type: functional; procedure, shortened: as §1

SMILES | selectivity ratio [1] | selectivity ratio [2] | MIC [3] [µg/mL] | MIC [4] [µg/mL] | selectivity ratio [5] | MIC [6] [µg/mL] | selectivity ratio [7] | MIC [8] [µg/mL] | MIC [9] [µg/mL] | selectivity ratio [10] | selectivity ratio [11] | selectivity ratio [12] | MIC [13] [µg/mL] | Activity [14] | MIC [15] [µg/mL] | selectivity ratio [16] | MIC [17] [µg/mL] | selectivity ratio [18] | selectivity ratio [19] | MIC [20] [µg/mL] | further results
Cc1nc(-c2ccc3ccccc3c2)sc1-c1nnc(N[C@@H]2CCCC[C@@H]2N)o1 (relative stereo) | 64 | 64 | 1 (≈ 2.47 µM) | > 128 | 64 | 2 (≈ 4.93 µM) | 64 | 2 (≈ 4.93 µM) | > 64 | 64 | 64 | 64 | 1 (≈ 2.47 µM) | Non-Toxic | 1 (≈ 2.47 µM) | 64 | > 64 | 64 | 64 | 1 (≈ 2.47 µM) | MIC [21]: 4 µg/mL (≈ 9.86 µM); MIC [22]: 2 µg/mL (≈ 4.93 µM); MIC [23]: 2 µg/mL (≈ 4.93 µM); MIC [24]: 1 µg/mL (≈ 2.47 µM); Papp at 4 h [25]: 26.3 ×10⁻⁶ cm/s; selectivity ratio [26]: 64; selectivity ratio [27]: 64; MIC [28]: 1 µg/mL (≈ 2.47 µM); Activity [29]: 1.04 log10CFU/ml; selectivity ratio [30]: 64; selectivity ratio [31]: 64; MIC [32]: 1 µg/mL (≈ 2.47 µM); growth inhibition (GI) [33]: ~53%; MIC [34]: 2 µg/mL (≈ 4.93 µM)
Cc1nc(-c2ccc3ccccc3c2)sc1-c1nnc(N[C@@H]2CCCC[C@H]2N)o1 (relative stereo) | 64 | 64 | 1 (≈ 2.47 µM) | > 128 | 64 | 2 (≈ 4.93 µM) | 64 | 1 (≈ 2.47 µM) | 64 (≈ 158 µM) | 64 | 64 | 64 | 1 (≈ 2.47 µM) | Non-Toxic | 1 (≈ 2.47 µM) | 64 | > 64 | 64 | 64 | 1 (≈ 2.47 µM) | MIC [21]: 4 µg/mL (≈ 9.86 µM); MIC [22]: 1 µg/mL (≈ 2.47 µM); MIC [23]: 1 µg/mL (≈ 2.47 µM); MIC [24]: 1 µg/mL (≈ 2.47 µM); Papp at 4 h [25]: 57.7 ×10⁻⁶ cm/s; selectivity ratio [26]: 64; selectivity ratio [27]: 64; MIC [28]: 1 µg/mL (≈ 2.47 µM); Activity [29]: 0.66 log10CFU/ml; selectivity ratio [30]: 64; selectivity ratio [31]: 64; MIC [32]: 1 µg/mL (≈ 2.47 µM); growth inhibition (GI) [33]: ~56%; MIC [34]: 2 µg/mL (≈ 4.93 µM)
